The target in test [1] is T1, Excitatory amino acid transporter 3 (Homo sapiens, UniProt P43005).
T1 sequence (P43005 whole entry): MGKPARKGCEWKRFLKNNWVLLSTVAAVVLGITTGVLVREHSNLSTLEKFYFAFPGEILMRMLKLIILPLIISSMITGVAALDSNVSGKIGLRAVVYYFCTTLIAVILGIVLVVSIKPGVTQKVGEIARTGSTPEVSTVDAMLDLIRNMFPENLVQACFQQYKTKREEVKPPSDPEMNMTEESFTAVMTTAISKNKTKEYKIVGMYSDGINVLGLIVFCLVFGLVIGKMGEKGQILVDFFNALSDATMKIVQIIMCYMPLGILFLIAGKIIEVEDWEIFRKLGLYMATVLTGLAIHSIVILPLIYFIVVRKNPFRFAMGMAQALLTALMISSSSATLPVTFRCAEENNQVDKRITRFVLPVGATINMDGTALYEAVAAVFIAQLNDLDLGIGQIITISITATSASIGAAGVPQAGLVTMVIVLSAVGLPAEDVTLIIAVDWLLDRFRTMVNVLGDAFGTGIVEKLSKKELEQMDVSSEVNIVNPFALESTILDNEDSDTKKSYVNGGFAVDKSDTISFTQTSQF
The test is described as follows: Activity against human EAAT3 transfected in HEK293 cells. It counts as cell-based. The gist of the method:
(§1)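 HEK293 lines stably expressing the human transporter were grown on poly-D-lysine plates in DMEM with 10% dialyzed FBS, pen/strep and 1 mg/mL G-418. After 16-24 h, cells were put in Krebs buffer (pH 7.4) containing inhibitor and loaded with FMP dye for 30 min at 37 °C. Plates were read at 30 °C (ex 530/em 560 nm) up to 1 min after adding 30 µM Glu. Runs were in triplicate, ≥3 times. IC50 was converted to Ki by Cheng-Prusoff.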

Test [2] has as its target Excitatory amino acid transporter 1 (Homo sapiens, UniProt P43003). The test is described as follows: Activity against human EAAT1 transfected in HEK293 cells. It counts as cell-based. The gist of the method:
as §1

Test [3] has as its target Excitatory amino acid transporter 2 (Homo sapiens, UniProt P43004). Kind of test: Activity against human EAAT2 transfected in HEK293 cells. It counts as cell-based. The gist of the method: as §1
Test [4] has as its target Glutamate receptor ionotropic, AMPA (Rattus norvegicus, UniProt P19490+P19491+P19492+P19493). The test is described as follows: Displacement of [3H]AMPA from AMPA receptor in rat brain. The class given is tissue-based. The gist of the method:
(§2)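 Radioligand binding used rat brain membranes prepared by the Ransom and Stec method. Ligands were 5 nM [³H]AMPA for AMPA sites, 5 nM [³H]KAIN for kainate sites and 2 nM [³H]CGP 39653 for NMDA sites, and the value is reported as IC50.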

In test [5] the target is Metabotropic glutamate receptor 1 (Homo sapiens, UniProt Q13255). Kind of test: Activity against mGluR1.
Test [6] addresses Glutamate receptor ionotropic, kainate. Kind of test: Displacement of [3H]KAIN from kainate receptor in rat brain. The class given is tissue-based. The gist of the method:
as §2

Test [7] deals with Metabotropic glutamate receptor 2 (Homo sapiens, UniProt Q14416). The test is described as follows: Activity against mGluR2.
Test [8] deals with Glutamate NMDA receptor. The test is described as follows: Displacement of [3H]CGP-39653 from NMDA preferring iGlu receptor in rat brain. It counts as tissue-based.

The structures appear in SMILES notation. pEC50, pIC50, pKi: −log10 of the molar value. Some results are limits rather than exact numbers.

Chain of Excitatory amino acid transporter 2 (P43004 whole entry): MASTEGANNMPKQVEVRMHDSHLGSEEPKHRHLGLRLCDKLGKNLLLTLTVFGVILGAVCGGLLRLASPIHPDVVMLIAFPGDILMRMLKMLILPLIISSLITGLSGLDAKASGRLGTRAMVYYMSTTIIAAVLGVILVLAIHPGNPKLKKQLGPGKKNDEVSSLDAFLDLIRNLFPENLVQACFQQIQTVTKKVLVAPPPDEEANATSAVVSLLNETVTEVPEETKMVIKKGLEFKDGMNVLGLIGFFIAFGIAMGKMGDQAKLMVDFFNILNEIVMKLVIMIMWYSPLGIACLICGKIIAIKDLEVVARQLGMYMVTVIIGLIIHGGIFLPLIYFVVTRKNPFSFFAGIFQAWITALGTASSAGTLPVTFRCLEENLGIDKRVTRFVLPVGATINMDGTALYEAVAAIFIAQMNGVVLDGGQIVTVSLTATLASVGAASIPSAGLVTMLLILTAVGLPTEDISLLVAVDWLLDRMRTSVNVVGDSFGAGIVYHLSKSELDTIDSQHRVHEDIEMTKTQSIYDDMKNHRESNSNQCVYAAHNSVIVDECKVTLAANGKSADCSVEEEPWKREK
Chain of Excitatory amino acid transporter 1 (P43003 whole entry): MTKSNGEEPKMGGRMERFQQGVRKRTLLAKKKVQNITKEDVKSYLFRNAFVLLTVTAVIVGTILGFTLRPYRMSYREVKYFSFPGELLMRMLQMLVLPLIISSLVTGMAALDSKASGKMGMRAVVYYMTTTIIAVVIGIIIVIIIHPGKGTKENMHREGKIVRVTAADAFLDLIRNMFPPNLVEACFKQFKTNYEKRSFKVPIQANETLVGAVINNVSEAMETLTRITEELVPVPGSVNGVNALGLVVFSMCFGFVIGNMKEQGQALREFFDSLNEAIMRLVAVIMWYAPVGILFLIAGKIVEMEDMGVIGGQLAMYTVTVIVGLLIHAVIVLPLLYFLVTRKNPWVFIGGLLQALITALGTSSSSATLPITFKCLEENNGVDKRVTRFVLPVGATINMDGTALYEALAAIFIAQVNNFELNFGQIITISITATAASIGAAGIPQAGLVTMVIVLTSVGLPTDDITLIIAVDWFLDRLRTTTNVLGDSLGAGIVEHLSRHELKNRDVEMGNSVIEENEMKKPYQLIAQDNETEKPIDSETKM
Chain of Metabotropic glutamate receptor 1 (Q13255 whole entry): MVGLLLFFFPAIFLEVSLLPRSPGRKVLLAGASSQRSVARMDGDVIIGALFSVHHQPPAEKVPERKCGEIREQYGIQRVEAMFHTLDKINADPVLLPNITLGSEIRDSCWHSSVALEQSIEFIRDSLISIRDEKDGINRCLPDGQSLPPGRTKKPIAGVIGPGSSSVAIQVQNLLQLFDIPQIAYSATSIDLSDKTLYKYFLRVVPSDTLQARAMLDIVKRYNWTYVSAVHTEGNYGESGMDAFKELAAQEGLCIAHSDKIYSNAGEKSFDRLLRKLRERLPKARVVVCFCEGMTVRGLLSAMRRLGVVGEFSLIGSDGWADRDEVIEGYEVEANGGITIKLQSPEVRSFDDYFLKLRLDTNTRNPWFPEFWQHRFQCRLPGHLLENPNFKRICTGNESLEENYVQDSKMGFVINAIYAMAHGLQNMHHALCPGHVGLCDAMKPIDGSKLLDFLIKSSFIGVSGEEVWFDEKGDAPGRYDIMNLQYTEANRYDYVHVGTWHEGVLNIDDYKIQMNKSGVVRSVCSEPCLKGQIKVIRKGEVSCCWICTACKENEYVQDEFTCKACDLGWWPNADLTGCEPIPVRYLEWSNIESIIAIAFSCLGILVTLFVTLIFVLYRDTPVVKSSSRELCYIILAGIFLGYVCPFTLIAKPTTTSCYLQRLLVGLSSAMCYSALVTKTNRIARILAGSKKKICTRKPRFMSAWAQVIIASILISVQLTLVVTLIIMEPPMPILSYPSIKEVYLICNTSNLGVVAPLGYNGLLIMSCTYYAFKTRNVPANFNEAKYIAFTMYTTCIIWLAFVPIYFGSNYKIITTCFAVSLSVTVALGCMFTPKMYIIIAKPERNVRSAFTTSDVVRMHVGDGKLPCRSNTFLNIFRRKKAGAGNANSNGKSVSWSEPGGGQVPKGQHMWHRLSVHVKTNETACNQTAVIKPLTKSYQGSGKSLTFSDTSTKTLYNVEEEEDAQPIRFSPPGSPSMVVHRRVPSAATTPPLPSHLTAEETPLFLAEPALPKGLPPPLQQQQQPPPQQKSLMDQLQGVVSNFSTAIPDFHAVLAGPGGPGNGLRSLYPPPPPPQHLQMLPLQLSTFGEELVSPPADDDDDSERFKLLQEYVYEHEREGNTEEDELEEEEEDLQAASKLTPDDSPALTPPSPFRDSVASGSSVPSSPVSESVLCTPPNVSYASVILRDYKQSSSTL
Chain of Metabotropic glutamate receptor 2 (Q14416 whole entry): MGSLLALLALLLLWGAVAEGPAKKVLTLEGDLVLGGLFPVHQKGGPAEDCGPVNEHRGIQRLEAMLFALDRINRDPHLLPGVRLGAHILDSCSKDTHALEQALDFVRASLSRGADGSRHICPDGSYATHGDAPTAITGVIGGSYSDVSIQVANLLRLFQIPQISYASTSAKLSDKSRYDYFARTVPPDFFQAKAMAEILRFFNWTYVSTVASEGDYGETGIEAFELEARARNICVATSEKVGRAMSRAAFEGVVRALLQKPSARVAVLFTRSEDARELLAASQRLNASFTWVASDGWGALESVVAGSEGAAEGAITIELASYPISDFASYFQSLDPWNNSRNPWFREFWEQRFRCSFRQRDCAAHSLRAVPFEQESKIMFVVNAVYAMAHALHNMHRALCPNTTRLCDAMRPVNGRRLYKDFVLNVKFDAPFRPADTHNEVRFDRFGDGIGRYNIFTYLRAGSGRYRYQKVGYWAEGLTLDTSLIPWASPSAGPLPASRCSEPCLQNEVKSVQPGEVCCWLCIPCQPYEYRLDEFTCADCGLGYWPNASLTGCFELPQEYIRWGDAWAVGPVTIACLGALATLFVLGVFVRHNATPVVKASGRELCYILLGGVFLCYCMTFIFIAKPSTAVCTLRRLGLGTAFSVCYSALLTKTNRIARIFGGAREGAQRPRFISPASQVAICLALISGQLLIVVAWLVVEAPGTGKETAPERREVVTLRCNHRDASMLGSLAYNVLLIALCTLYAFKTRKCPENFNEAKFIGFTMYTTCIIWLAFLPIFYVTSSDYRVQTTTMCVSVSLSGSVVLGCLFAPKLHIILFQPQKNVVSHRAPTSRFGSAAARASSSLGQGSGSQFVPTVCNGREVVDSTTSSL

Turning to `O=C(O)[C@H]1CC2CC1[C@@H](C(=O)O)N2` (stereo partly specified), the pKi in test [1], in test [2] and in test [3] was less than 3.40 in each case.

`O=C(O)[C@H]1CC[C@H]2CN[C@H](C(=O)O)[C@H]21`: the pIC50 is less than 4.00 in test [4] and 4.85 in test [6]. In addition, the pEC50 in test [5] is less than 3.00; in test [7], 3.00. The negative-log Ki (pKi) is 4.34 in test [1], 3.90 in test [2], 5.54 in test [8] and 4.28 in test [3].
